Reference: ChEMBL document CHEMBL1141286, “Benzochromenones from the marine crinoid Comantheria rotula inhibit hypoxia-inducible factor-1 (HIF-1) in cell-based reporter assays and differentially suppress the growth of certain tumor cell lines” (J Nat Prod, 2007)
The source made the active and inactive calls. The rule behind the calls is not given here.

Tests used:
T47D [1] = assay: Inhibition of hypoxia induced VEGF protein secretion in human T47D cells at 10 uM after 16 hrs by ELISA; format: functional; parameters: scale not given: the % may be the effect or the level left
Summary of the method: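 Exponentially growing T47D cells exposed to hypoxia (1% O2) with compound (10 μM) for 16 hr; secreted VEGF protein in conditioned media by ELISA, normalized to protein in cell lysates (micro BCA).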

T47D [2] = assay: Inhibition of 1,10-phenanthroline-induced VEGF protein secretion in human T47D cells at 10 uM after 16 hrs by ELISA; format: functional, cell-based
Summary of the method: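 T47D cells stimulated with 1,10-phenanthroline, compound at 10 μM; secreted VEGF in conditioned media by ELISA, normalized to cell-lysate protein.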

[3] = target: Hypoxia inducible factors; HIF-1-alpha, HIF-2-alpha (Homo sapiens, UniProt Q16665+Q99814); assay: Inhibition of HIF1 activation in human T47D cells by TK-luciferase assay; format: cell-based
Summary of the method: (§1)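 HIF-1 reporter (pHRE-TK-Luc) assays in transfected PC-3 or T47D cells; HIF-1 induced by hypoxia or by the hypoxia mimetic 1,10-phenanthroline (10 μM); compounds at half-log concentrations; luciferase activity measured; IC50 from experiments in triplicate.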

[4] = Inhibition of 1,10-phenanthroline-induced HIF1 activation in T47D cells by TK-luciferase assay; format: cell-based; conditions: Homo sapiens; summary of the method: as §1
[5] = Inhibition of 1,10-phenanthroline-induced HIF1 activation in PC3 cells by TK-luciferase assay; format: cell-based; conditions: Homo sapiens, PC-3; summary of the method: as §1
[6] = Inhibition of HIF1 activation in PC3 cells by TK-luciferase assay; format: cell-based; conditions: Homo sapiens, PC-3; summary of the method: as §1
[7] = Inhibition of luciferase at 30 uM
Summary of the method: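 Purified recombinant firefly luciferase (QuantiLum, 46.8 μg mL−1) mixed with compound in passive lysis buffer containing BSA (1 mg mL−1); equal volume of luciferase substrate added, light output read; percentage inhibition relative to DMSO control; concentration-response curves up to 30 μM.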

[8] = DPPH radical scavenging activity relative to Trolox; format: functional; parameters: concentration or dose not given beside the values
Summary of the method: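 Compounds were made up as DMSO stocks and diluted in isopropanol to a final 10 μM. Each was mixed with DPPH in isopropanol at 10 μM or 30 μM DPPH, and absorbance was read at 515 nm. Scavenging was calculated as [1 − OD515(compound)/OD515(control)] × 100, then expressed as a percentage of Trolox activity. One experiment was run in triplicate.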

Row | SMILES | Activity (T47D [1]) [%] | Activity (T47D [2]) | IC50 [3] [µM] | IC50 [4] [µM] | IC50 [5] [µM] | IC50 [6] [µM] | inhibition [7] [%] | Activity [8] [%]
1 | CCCc1cc(=O)c2c(O)cc3cc(O)cc(OC)c3c2o1 [COMAPARVIN] | 27 | inactive | 3 | 3 | > 10 | > 10 | – | –
2 | CCCc1cc(=O)c2c(OC)c3c(OC)cc(O)cc3cc2o1 [NEOCOMANTHERIN] | – | inactive | 2.7 | 1.9 | 3.7 | 3.2 | 48 | 40
